Experimental data as given in ChEMBL document CHEMBL1148642, “(2S,3S)-3-Amino-4-(3,3-difluoropyrrolidin-1-yl)-N,N-dimethyl-4-oxo-2-(4-[1,2,4]triazolo[1,5-a]-pyridin-6-ylphenyl)butanamide: a selective alpha-amino amide dipeptidyl peptidase IV inhibitor for the treatment of type 2 diabetes” (J Med Chem, 2006).

Columns and labels:
[1] = test system: Rattus norvegicus; experiment: AUC in rat at 2 mg/kg, po normalized to 1 mg/kg; assay type: ADME, organism-based, Plasma; details: in vivo
[2] = biological target: Dipeptidyl peptidase 9 (Homo sapiens, UniProt Q86TI2); experiment: Inhibition of DPP9
Sequence of Dipeptidyl peptidase 9 (Q86TI2 whole entry): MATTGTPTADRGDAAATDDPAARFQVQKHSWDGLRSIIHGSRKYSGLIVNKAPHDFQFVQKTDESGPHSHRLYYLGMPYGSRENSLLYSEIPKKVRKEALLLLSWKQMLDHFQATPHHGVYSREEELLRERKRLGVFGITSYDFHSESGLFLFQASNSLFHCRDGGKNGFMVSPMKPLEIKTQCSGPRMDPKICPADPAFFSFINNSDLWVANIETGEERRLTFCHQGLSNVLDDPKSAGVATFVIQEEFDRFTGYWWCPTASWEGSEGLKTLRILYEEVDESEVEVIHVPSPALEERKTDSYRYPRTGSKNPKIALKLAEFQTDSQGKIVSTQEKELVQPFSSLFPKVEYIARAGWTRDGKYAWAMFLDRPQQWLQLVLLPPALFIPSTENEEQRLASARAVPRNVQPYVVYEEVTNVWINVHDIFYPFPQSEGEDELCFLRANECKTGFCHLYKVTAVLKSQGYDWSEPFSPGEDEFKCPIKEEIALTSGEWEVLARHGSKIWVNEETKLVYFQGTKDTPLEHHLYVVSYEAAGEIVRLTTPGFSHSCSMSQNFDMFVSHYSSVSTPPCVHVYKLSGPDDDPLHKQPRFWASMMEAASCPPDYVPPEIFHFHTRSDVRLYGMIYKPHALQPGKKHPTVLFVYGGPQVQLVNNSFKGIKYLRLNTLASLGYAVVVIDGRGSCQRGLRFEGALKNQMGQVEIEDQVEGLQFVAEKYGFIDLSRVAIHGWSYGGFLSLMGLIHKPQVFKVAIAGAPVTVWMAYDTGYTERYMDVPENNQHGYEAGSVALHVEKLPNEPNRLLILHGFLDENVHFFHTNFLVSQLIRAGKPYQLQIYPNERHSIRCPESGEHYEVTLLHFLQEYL

[3] = Cmax in rat at 2 mg/kg, po; assay type: ADME, organism-based; parameters: dose 2 mg/kg, route oral; details: in vivo
[4] = biological target: Dipeptidyl peptidase 8 (Homo sapiens, UniProt Q6V1X1); experiment: Inhibition of DPP8
Sequence of Dipeptidyl peptidase 8 (Q6V1X1 whole entry): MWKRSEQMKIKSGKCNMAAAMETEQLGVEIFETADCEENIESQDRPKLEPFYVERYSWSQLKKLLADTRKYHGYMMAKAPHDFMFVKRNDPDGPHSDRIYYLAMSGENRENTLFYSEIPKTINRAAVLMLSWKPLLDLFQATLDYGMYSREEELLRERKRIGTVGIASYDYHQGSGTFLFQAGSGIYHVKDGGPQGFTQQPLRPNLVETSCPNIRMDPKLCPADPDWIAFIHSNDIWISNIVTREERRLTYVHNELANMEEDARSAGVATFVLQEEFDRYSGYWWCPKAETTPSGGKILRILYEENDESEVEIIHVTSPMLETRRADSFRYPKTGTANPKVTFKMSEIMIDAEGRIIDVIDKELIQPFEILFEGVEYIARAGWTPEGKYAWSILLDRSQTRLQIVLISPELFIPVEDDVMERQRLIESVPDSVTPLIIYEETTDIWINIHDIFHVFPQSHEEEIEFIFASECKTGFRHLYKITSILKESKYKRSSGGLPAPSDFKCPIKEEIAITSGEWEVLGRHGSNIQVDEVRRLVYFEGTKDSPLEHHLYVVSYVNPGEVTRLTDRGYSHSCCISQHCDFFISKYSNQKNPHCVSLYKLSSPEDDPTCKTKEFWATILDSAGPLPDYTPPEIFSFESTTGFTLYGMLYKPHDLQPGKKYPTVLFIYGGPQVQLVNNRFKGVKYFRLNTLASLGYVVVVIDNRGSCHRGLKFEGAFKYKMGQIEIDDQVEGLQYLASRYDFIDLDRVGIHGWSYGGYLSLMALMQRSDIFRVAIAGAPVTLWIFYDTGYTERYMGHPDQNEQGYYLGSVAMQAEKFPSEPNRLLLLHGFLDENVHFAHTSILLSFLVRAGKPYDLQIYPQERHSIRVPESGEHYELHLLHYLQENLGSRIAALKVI

[5] = Plasma clearance in rat at 1 mg/kg, iv or 2 mg/kg, po; assay type: ADME, organism-based
[6] = Half life in rat at 1 mg/kg, iv or 2 mg/kg, po; assay type: ADME, organism-based; details: in vivo
[7] = biological target: T1, Dipeptidyl peptidase 4 (Homo sapiens, UniProt P27487); experiment: Inhibition of DPP4
T1 sequence (P27487 whole entry): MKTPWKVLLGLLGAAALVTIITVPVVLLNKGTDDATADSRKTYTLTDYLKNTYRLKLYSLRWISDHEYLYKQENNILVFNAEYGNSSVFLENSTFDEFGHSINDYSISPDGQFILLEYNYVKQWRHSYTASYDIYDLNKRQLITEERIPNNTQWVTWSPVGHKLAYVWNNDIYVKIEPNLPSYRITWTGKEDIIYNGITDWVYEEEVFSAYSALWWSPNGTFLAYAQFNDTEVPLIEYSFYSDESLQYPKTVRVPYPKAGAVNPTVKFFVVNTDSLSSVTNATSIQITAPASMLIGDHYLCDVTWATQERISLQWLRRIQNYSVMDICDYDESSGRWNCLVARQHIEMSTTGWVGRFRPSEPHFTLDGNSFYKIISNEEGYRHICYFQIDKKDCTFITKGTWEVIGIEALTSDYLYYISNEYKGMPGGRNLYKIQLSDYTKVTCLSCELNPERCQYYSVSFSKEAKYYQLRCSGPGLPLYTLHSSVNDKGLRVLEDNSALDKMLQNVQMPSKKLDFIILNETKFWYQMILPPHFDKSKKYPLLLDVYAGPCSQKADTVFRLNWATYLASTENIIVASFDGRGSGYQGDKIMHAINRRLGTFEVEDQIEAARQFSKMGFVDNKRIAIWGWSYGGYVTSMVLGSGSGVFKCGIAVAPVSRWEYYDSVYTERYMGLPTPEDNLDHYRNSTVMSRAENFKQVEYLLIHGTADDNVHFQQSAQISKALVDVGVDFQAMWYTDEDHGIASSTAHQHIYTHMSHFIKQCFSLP

[8] = biological target: T1, Dipeptidyl peptidase 4; experiment: Inhibition of DPP4 in presence of 50% human serum
[9] = biological target: Xaa-Pro aminopeptidase 1 (Homo sapiens, UniProt Q9NQW7); experiment: Inhibition of aminopeptidase P
Sequence of Xaa-Pro aminopeptidase 1 (Q9NQW7 whole entry): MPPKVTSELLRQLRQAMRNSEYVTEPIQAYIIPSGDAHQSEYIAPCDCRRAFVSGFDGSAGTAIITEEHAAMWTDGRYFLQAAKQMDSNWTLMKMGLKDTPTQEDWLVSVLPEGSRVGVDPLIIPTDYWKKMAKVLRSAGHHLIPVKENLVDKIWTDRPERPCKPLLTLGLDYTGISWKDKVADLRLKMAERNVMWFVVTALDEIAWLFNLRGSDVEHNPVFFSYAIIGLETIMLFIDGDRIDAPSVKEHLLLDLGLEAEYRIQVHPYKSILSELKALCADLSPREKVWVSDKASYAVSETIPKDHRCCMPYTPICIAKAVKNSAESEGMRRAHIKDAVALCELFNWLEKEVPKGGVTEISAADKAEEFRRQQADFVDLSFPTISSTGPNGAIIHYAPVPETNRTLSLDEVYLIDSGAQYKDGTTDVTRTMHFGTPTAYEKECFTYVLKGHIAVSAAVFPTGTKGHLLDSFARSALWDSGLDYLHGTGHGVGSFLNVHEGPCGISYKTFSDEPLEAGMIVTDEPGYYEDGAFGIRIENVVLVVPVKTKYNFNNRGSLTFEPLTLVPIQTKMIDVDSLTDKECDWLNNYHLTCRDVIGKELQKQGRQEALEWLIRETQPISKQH

[10] = biological target: Dipeptidyl peptidase 2 (Homo sapiens, UniProt Q9UHL4); experiment: Inhibition of QPP
[11] = biological target: T2, Xaa-Pro dipeptidase (Homo sapiens, UniProt P12955); experiment: Inhibition of prolidase
T2 sequence (P12955 whole entry): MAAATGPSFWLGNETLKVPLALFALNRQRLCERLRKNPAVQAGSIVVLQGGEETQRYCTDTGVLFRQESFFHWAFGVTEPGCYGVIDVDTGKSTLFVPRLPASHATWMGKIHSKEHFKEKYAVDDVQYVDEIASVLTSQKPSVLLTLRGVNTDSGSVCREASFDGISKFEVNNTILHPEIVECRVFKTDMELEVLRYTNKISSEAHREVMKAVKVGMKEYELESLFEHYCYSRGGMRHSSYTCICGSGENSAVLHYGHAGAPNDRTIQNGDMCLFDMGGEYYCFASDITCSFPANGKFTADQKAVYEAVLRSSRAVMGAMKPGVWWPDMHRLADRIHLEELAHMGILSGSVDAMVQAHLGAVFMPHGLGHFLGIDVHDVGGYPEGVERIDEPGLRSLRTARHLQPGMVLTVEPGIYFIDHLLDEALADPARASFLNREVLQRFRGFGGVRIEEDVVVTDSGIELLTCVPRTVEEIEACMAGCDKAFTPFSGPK

[12] = biological target: T3, Prolyl endopeptidase FAP (Homo sapiens, UniProt Q12884); experiment: Inhibition of FAP
T3 sequence (Q12884 whole entry): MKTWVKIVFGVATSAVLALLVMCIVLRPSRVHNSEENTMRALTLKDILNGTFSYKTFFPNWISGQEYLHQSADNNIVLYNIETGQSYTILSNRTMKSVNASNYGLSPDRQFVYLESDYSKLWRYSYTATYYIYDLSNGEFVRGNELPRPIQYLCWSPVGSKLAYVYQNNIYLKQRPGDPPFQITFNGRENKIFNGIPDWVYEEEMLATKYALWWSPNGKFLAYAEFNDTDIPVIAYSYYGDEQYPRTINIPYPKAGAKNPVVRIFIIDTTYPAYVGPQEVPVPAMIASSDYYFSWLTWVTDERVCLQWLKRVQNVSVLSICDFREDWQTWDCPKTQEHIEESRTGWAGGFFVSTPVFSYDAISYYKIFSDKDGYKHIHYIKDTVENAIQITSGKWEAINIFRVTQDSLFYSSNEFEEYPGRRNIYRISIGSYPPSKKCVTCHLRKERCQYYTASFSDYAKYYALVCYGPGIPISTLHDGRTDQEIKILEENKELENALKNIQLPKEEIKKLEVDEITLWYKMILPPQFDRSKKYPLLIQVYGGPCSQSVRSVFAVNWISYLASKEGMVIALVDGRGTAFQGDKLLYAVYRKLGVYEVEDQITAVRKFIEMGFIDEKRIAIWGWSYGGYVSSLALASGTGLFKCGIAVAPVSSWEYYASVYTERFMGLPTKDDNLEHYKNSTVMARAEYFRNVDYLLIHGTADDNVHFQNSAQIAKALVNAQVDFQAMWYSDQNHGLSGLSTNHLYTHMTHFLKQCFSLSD

[13] = Bioavailability in rat at 1 mg/kg, iv and 2 mg/kg, po; assay type: ADME, organism-based; details: in vivo
[14] = test system: Canis familiaris; experiment: AUC in dog at 2 mg/kg, po normalized to 1 mg/kg; assay type: ADME, organism-based, Canis lupus familiaris, Plasma; details: in vivo
[15] = Half life in dog at 1 mg/kg, iv or 2 mg/kg, po; assay type: ADME, organism-based, Canis lupus familiaris; details: in vivo
[16] = Bioavailability in dog at 1 mg/kg, iv and 2 mg/kg, po; assay type: ADME, organism-based, Canis lupus familiaris; details: in vivo
[17] = Plasma clearance in dog at 1 mg/kg, iv or 2 mg/kg, po; assay type: ADME, organism-based, Canis lupus familiaris
[18] = Cmax in dog at 2 mg/kg, po; assay type: ADME, organism-based, Canis lupus familiaris; parameters: dose 2 mg/kg, route oral; details: in vivo
[19] = biological target: Sodium channel protein type 5 subunit alpha (Homo sapiens, UniProt Q14524); experiment: Inhibition of human cardiac sodium channel
How it was run: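 Membranes from HEK293 cells stably expressing human cardiac Na+ channel hNav1.5 (40-80 µg), with [3H]-BPBTS (1 nM final), in 20 mM Tris-HCl pH 7.4 with 0.01 mg/mL bacitracin. Incubated 16 h at room temperature with shaking, then filtered and scintillation counted. Nonspecific binding was taken with 5 µM unlabeled ligand; total binding with DMSO only.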

[20] = biological target: Voltage-dependent L-type calcium channel subunit alpha-1S (Oryctolagus cuniculus, UniProt P07293); experiment: Inhibition of rabbit skeletal muscle L-type calcium channel
Sequence of Voltage-dependent L-type calcium channel subunit alpha-1S (P07293 whole entry): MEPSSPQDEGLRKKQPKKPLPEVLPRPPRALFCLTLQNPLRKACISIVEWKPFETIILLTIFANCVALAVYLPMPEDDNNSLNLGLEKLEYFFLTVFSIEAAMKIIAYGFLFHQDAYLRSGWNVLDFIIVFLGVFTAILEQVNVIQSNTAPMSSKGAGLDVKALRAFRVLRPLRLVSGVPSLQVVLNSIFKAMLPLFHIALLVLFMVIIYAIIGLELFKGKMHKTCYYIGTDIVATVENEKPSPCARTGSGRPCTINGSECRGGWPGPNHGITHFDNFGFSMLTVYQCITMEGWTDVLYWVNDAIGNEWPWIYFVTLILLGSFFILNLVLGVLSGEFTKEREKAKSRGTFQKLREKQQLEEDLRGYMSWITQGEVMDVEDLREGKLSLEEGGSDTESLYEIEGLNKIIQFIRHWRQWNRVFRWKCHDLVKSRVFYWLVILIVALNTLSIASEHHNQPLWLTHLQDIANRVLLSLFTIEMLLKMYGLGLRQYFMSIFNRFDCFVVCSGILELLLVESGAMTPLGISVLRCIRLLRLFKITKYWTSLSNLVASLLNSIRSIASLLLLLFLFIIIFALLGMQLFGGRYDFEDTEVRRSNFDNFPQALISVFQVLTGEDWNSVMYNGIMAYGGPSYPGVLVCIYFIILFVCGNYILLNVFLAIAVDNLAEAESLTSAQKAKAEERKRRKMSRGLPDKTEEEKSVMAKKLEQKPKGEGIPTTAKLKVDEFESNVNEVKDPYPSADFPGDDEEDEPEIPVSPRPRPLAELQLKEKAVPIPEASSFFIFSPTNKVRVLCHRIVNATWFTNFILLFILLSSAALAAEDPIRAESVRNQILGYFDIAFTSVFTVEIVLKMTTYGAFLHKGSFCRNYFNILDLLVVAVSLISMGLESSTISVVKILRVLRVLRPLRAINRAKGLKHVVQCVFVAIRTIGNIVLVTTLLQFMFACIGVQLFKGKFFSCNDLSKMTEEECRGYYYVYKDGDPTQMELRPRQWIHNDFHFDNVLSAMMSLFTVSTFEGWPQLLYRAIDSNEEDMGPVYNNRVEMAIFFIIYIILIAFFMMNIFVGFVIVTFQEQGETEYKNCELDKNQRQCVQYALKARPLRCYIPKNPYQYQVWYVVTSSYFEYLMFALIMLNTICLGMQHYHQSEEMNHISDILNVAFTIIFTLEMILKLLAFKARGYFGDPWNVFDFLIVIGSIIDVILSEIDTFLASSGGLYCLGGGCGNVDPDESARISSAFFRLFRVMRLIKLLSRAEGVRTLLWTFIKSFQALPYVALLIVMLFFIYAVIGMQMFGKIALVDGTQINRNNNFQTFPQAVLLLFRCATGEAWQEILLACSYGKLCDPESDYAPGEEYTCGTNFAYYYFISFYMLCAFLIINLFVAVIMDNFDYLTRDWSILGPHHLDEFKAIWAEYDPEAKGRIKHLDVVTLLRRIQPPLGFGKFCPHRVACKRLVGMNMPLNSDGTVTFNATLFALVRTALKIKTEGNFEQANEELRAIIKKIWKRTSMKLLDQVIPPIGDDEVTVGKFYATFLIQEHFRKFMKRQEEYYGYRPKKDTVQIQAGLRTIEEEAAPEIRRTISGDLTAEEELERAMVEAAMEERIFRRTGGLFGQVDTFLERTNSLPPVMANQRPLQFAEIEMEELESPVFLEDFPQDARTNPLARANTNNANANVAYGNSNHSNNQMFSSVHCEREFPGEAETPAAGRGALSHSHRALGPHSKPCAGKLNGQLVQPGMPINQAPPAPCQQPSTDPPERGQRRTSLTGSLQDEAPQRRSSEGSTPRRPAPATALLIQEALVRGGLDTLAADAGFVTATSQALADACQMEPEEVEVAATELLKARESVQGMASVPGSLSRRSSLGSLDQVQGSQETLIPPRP
How it was run: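 Rabbit skeletal muscle membranes (40-70 µg) with [3H]-diltiazem (20 nM final) in 50 mM Tris pH 7.4. Serially diluted compound added; incubated 60 min at room temperature with shaking. Filtered through PEI-soaked filters, washed three times with ice-cold buffer, then counted. Nonspecific binding in 20 µM unlabeled diltiazem; total binding with DMSO only.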

[21] = biological target: Voltage-gated inwardly rectifying potassium channel KCNH2 (Homo sapiens, UniProt Q12809); experiment: Inhibition of hERG; assay type: toxicity

Structure (SMILES)	AUC [1] [µM·h]	IC50 [2] [µM]	Cmax [3] [µM]	IC50 [4] [µM]	clearance [5] [mL/min/kg]	half-life [6] [h]	IC50 [7] [µM]	IC50 [8] [µM]	IC50 [9] [µM]	IC50 [10] [µM]	IC50 [11] [µM]	IC50 [12] [µM]	bioavailability [13] [%]	AUC [14] [µM·h]	half-life [15] [h]	clearance [17] [mL/min/kg]	Cmax [18] [µM]	further results
CN(C)C(=O)[C@@H](c1ccc(-c2ccn3ncnc3c2)cc1)[C@H](N)C(=O)N1CC[C@H](F)C1.O=C(O)C(F)(F)F	0.83	> 100	0.6	> 100	10	1.7	0.0053	0.035	> 40	14	> 40	> 40	21					
CN(C)C(=O)[C@@H](c1ccc(-c2ccc3ncnn3c2)cc1)[C@H](N)C(=O)N1CC[C@H](F)C1.O=C(O)C(F)(F)F	2.4	> 100	2.3	> 100	7	2			> 40	> 100	> 40	> 40		12	2.4	3.1	6.6	
CN(C)C(=O)[C@@H](c1ccc(-c2ccc3nncn3c2)cc1)[C@H](N)C(=O)N1CC[C@H](F)C1.O=C(O)C(F)(F)F	0.009	> 100	0.008	> 100	34	1.1	0.0041	0.016	> 40	> 100	> 40	> 40	0.76					
CN(C)C(=O)[C@@H](c1ccc(-c2ccc3ncnn3c2)cc1)[C@H](N)C(=O)N1CC(F)C1.O=C(O)C(F)(F)F	2.2	> 100	2.4	> 100	7.3	2.1	0.0027	0.041	> 40	> 100	> 40	> 40	37	6.9	2	6.1	4	bioavailability [16]: 100%
Cc1cc(-c2ccc([C@H](C(=O)N(C)C)[C@H](N)C(=O)N3CC[C@H](F)C3)cc2)cn2ncnc12		> 100		> 100			0.15	0.64	> 40	> 100	> 40	> 40						
Cc1c(-c2ccc([C@H](C(=O)N(C)C)[C@H](N)C(=O)N3CC[C@H](F)C3)cc2)ccc2ncnn12		> 100		> 100			0.0086	0.061	> 40	> 100	> 40	> 40						
CN(C)C(=O)[C@@H](c1ccc(-c2ccn3ncnc3c2)cc1)[C@H](N)C(=O)N1CCC(F)(F)C1.O=C(O)C(F)(F)F	15	> 100	7.8	> 100	1.8	1.1	0.0062	0.034	> 40	26	> 40	> 40	69	20	3.4	1.5	9.5	IC50 [19]: > 100 µM; IC50 [21]: 16 µM; bioavailability [16]: 81%; IC50 [20]: 54 µM

Further lines, with some results ahead:

AUC [1] [µM·h]	IC50 [2] [µM]	Cmax [3] [µM]	IC50 [4] [µM]	clearance [5] [mL/min/kg]	half-life [6] [h]	IC50 [7] [µM]	IC50 [8] [µM]	IC50 [9] [µM]	IC50 [10] [µM]	IC50 [11] [µM]	IC50 [12] [µM]	bioavailability [13] [%]	AUC [14] [µM·h]	half-life [15] [h]	clearance [17] [mL/min/kg]	Cmax [18] [µM]	Structure (SMILES)	further results
5.6	> 100	3.9	> 100	3.3	4.3	0.008	0.053	> 40	63	> 40	> 40	46					CN(C)C(=O)[C@@H](c1ccc(-c2ccn3nccc3n2)cc1)[C@H](N)C(=O)N1CC[C@H](F)C1.O=C(O)C(F)(F)F	
	> 100		> 100			0.013	0.133	> 40	> 100	> 40	> 40						CN(C)C(=O)[C@@H](c1ccc(-c2ccc3nccn3c2)cc1)[C@H](N)C(=O)N1CC[C@H](F)C1	
2.9	14	2.1	> 100	7.7	1.6	0.0052	0.063	> 40	> 100	> 40	> 40	46	6.8	1.1	5.9	5.9	CN(C)C(=O)[C@@H](c1ccc(-c2ccc3ncnn3c2)cc1)[C@H](N)C(=O)N1CCCC1.O=C(O)C(F)(F)F	bioavailability [16]: 98%
24	> 100	8.9	> 100	1.4	2.7	0.0075	0.057	> 40	18	> 40	> 40	79	38	3.1	1	22	CN(C)C(=O)[C@@H](c1ccc(-c2ccn3nccc3n2)cc1)[C@H](N)C(=O)N1CCC(F)(F)C1.O=C(O)C(F)(F)F	IC50 [19]: 60 µM; bioavailability [16]: 100%; IC50 [20]: 15 µM
	> 100		> 100			0.022	0.223	> 40	> 100	> 40	> 40						Cc1nc2ccc(-c3ccc([C@H](C(=O)N(C)C)[C@H](N)C(=O)N4CC[C@H](F)C4)cc3)cn2n1	
	> 100		> 100			0.013	0.177	> 40	> 100	> 40	> 40						CN(C)C(=O)[C@@H](c1ccc(-c2ccc3nccn3n2)cc1)[C@H](N)C(=O)N1CC[C@H](F)C1	
0.048	> 100	0.021	> 100	15	1.2	0.008	0.079	> 40	> 100	> 40	> 40	2					CN(C)C(=O)[C@@H](c1ccc(-c2ccc(=O)n(C)c2)cc1)[C@H](N)C(=O)N1CC[C@H](F)C1.O=C(O)C(F)(F)F	
